According to ChEMBL document CHEMBL1221294, “Novel nucleosides as potent influenza viral inhibitors” (Bioorg Med Chem, 2010):
≈ marks a conversion by molar mass, not a printed value. Calls of active or inactive are those of the source. No cut-off for these calls is given here.

Key:
Influenza B virus [1] = experiment: Antiviral activity against Influenza B virus Florida/4/2006 infected in MDCK cells; assay type: functional, cell-based; details: B/Florida/4/2006, MDCK
Influenza A virus [2] = experiment: Antiviral activity against Influenza A virus H5N1 Vietnam/1203/2004H infected in MDCK cells; assay type: functional, organism-based; details: A/Viet Nam/1203/2004(H5N1)
MDCK = experiment: Cytotoxicity against MDCK cells; assay type: cell-based; details: Canis lupus familiaris
Outline: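 Run in MDCK cells, two uninfected toxicity-control wells per compound concentration alongside the infected wells. Neutral red uptake in these wells is read spectrophotometrically to give an NR IC50. The wells are also examined microscopically against untreated normal cells for enlargement, granularity, rounding, detachment and similar changes. The IC50 from these observations is derived by regression analysis.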

Influenza B virus [3] = experiment: Antiviral activity against Influenza B virus Florida/4/2006 infected in MDCK cells at up to 100 uM; assay type: functional, cell-based; details: B/Florida/4/2006
Influenza A virus [4] = experiment: Antiviral activity against Influenza A virus H5N1 Vietnam/1203/2004H infected in MDCK cells at up to 100 uM; assay type: functional, organism-based; details: A/Viet Nam/1203/2004(H5N1)
[5] = Selectivity index, IC50 for MDCK cells to EC50 for Influenza B virus Florida/4/2006 infected in MDCK cells assessed as increase of neutral red uptake; assay type: functional
Outline: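 Run in MDCK cells. Antiviral EC50 comes from neutral red uptake, since undamaged cells take up more dye, read on a microplate reader. Cytotoxicity uses neutral red in uninfected, compound-treated toxicity control wells run alongside, read spectrophotometrically to give NR IC50. SI = IC50/EC50.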

Influenza B virus [6] = experiment: Antiviral activity against Influenza B virus Florida/4/2006 infected in MDCK cells assessed as increase of neutral red uptake; assay type: functional, cell-based; details: B/Florida/4/2006, MDCK
Outline: (§1)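 Neutral red dye uptake read-out run in MDCK cells. Cells not damaged by virus take up more dye, which is measured on a microplate reader. The EC50 is derived from dye uptake.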

Influenza A virus [7] = experiment: Antiviral activity against Influenza A virus H5N1 Vietnam/1203/2004H infected in MDCK cells assessed as reduction of viral yeild; assay type: functional; details: A/Viet Nam/1203/2004(H5N1)
[8] = Selectivity index, IC50 for MDCK cells to EC50 for Influenza B virus Florida/4/2006 infected in MDCK cells assessed as reduction of virus-induced cytopathogenicity by confocal microscopic analysis; assay type: functional
Outline: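 CPE inhibition in MDCK cells, scored microscopically. At each concentration, two uninfected treated wells are examined for morphology changes against normal control cells: enlargement, granularity, ragged edges, filmy appearance, rounding or detachment. Cytotoxic IC50 is found by regression analysis. SI = IC50/EC50.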

Influenza A virus [9] = experiment: Antiviral activity against Influenza A virus H5N1 Vietnam/1203/2004H infected in MDCK cells assessed as reduction of virus-induced cytopathogenicity by confocal microscopic analysis; assay type: functional, organism-based; details: A/Viet Nam/1203/2004(H5N1)
[10] = Selectivity index, IC50 for MDCK cells to EC90 for Influenza B virus Florida/4/2006 infected in MDCK cells assessed as reduction of viral yield; assay type: functional
Outline: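 Retest in MDCK cells of compounds active by neutral red, with virus yield reduction measured on the same plate as CPE inhibition. A known active drug is the parallel positive control. EC90 is the concentration lowering virus yield by 1 log10. SI is the ratio of cytotoxic IC50 to EC90.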

Influenza B virus [11] = experiment: Antiviral activity against Influenza B virus Florida/4/2006 infected in MDCK cells assessed as reduction of virus-induced cytopathogenicity by confocal microscopic analysis; assay type: functional, cell-based; details: B/Florida/4/2006, MDCK
Influenza A virus [12] = experiment: Antiviral activity against Influenza A virus H5N1 Vietnam/1203/2004H infected in MDCK cells assessed as increase of neutral red uptake; assay type: functional, organism-based; details: A/Viet Nam/1203/2004(H5N1); outline: as §1
Influenza B virus [13] = experiment: Antiviral activity against Influenza B virus Florida/4/2006 infected in MDCK cells assessed as reduction of viral yeild; assay type: functional; details: B/Florida/4/2006, MDCK

| Compound | EC50 (Influenza B virus [1]) | EC50 (Influenza A virus [2]) | IC50 (MDCK) | Activity (Influenza B virus [3]) | Activity (Influenza A virus [4]) | also measured |
| --- | --- | --- | --- | --- | --- | --- |
| CCOc1ncnc2c1ncn2[C@@H]1O[C@H](COC(=O)c2ccccc2)[C@](C)(OC(C)=O)[C@@]1(C)F | > 100 µg/mL | 48 µg/mL (≈ 102 µM) | > 100 µg/mL | – | – | – |
| CC(=O)O[C@@]1(C)[C@@H](COC(=O)c2ccccc2)O[C@H](n2cnc3c(Cl)ncnc32)[C@]1(C)F | – | – | – | inactive | inactive | – |
| CC(=O)O[C@@]1(C)[C@@H](COC(=O)c2ccccc2)O[C@H](n2cnc3c(NCC4CC4)ncnc32)[C@]1(C)F | – | – | – | inactive | inactive | – |
| C[C@]1(O)[C@@H](CO)O[C@H](n2cnc3c(O)ncnc32)[C@]1(C)F | – | – | – | inactive | inactive | – |
| C[C@]1(O)[C@@H](CO)O[C@H](n2cnc3c(NC4CC4)ncnc32)[C@]1(C)F | – | – | – | inactive | inactive | – |
| C[C@]1(O)[C@@H](CO)O[C@H](n2cnc3c(NC4CCC4)ncnc32)[C@]1(C)F | – | – | – | inactive | inactive | – |
| CC(=O)O[C@@]1(C)[C@@H](COC(=O)c2ccccc2)O[C@H](n2cnc3c(NCc4ccco4)ncnc32)[C@]1(C)F | – | – | – | inactive | inactive | – |
| C[C@]1(O)[C@@H](CO)O[C@H](n2cnc3c(NCc4ccco4)ncnc32)[C@]1(C)F | – | – | – | inactive | inactive | – |
| CCOc1ncnc2c1ncn2[C@H]1O[C@H](CO)[C@](C)(O)[C@@]1(C)F | – | – | – | inactive | inactive | – |
| CN1CCN(c2ncnc3c2ncn3[C@H]2O[C@H](CO)[C@](C)(O)[C@@]2(C)F)CC1 | – | – | – | inactive | inactive | – |
| C[C@]1(O)[C@@H](CO)O[C@H](n2cnc3c(N4CCOCC4)ncnc32)[C@]1(C)F | – | – | – | inactive | inactive | – |
| CC(=O)O[C@]1(C)[C@@H](COC(=O)c2ccccc2)O[C@@H](n2cnc3c(Cl)ncnc32)[C@]1(C)F | > 100 µg/mL | > 100 µg/mL | > 100 µg/mL | – | – | – |
| CC(=O)O[C@@]1(C)[C@@H](COC(=O)c2ccccc2)O[C@@H](n2cnc3c(O)ncnc32)[C@]1(C)F | 65 µg/mL (≈ 146 µM) | 33 µg/mL (≈ 74.3 µM) | > 100 µg/mL | – | – | – |
| CC(=O)O[C@@]1(C)[C@@H](COC(=O)c2ccccc2)O[C@@H](n2cnc3c(NCc4ccco4)ncnc32)[C@]1(C)F | 32 µg/mL (≈ 61.1 µM) | 31 µg/mL (≈ 59.2 µM) | > 100 µg/mL | – | – | – |
| CC(=O)O[C@@]1(C)[C@@H](COC(=O)c2ccccc2)O[C@H](n2cnc3c(N4CCOCC4)ncnc32)[C@]1(C)F | – | – | – | inactive | inactive | – |
| CC(=O)O[C@@]1(C)[C@@H](COC(=O)c2ccccc2)O[C@H](n2cnc3c(O)ncnc32)[C@]1(C)F | – | – | – | inactive | inactive | – |
| CC(=O)O[C@@]1(C)[C@@H](COC(=O)c2ccccc2)O[C@H](n2cnc3c(NC4CC4)ncnc32)[C@]1(C)F | – | – | – | inactive | inactive | – |

| Compound | EC50 (Influenza B virus [1]) | EC50 (Influenza A virus [2]) | IC50 (MDCK) | Activity (Influenza B virus [3]) | Activity (Influenza A virus [4]) | also measured |
| --- | --- | --- | --- | --- | --- | --- |
| CC(=O)O[C@@]1(C)[C@@H](COC(=O)c2ccccc2)O[C@@H](n2cnc3c(Cl)ncnc32)[C@]1(C)F | 3.7 µg/mL (≈ 7.99 µM) | 7.1 µg/mL (≈ 15.3 µM) | 18 µg/mL (≈ 38.9 µM) | – | – | Ratio IC50/EC50 [5]: 15; EC50 (Influenza B virus [6]): 1.2 µg/mL (≈ 2.59 µM); EC90 (Influenza A virus [7]): 4.4 µg/mL (≈ 9.51 µM); Ratio IC50/EC50 [8]: 15; EC50 (Influenza A virus [9]): 1.26 µg/mL (≈ 2.72 µM); Ratio IC50/EC50 [10]: 2.9; EC50 (Influenza B virus [11]): 1.2 µg/mL (≈ 2.59 µM); EC50 (Influenza A virus [12]): 1.76 µg/mL (≈ 3.8 µM); EC90 (Influenza B virus [13]): 6.3 µg/mL (≈ 13.6 µM) |
| C[C@]1(O)[C@@H](CO)O[C@H](n2cnc3c(NCC4CC4)ncnc32)[C@]1(C)F | – | – | – | inactive | inactive | – |
| CC(=O)O[C@@]1(C)[C@@H](COC(=O)c2ccccc2)O[C@@H](n2cnc3c(NC4CC4)ncnc32)[C@]1(C)F | 20 µg/mL (≈ 41.4 µM) | 50 µg/mL (≈ 103 µM) | > 100 µg/mL | – | – | – |
| CC(=O)O[C@@]1(C)[C@@H](COC(=O)c2ccccc2)O[C@@H](n2cnc3c(N4CCOCC4)ncnc32)[C@]1(C)F | 25 µg/mL (≈ 48.7 µM) | 24 µg/mL (≈ 46.7 µM) | > 100 µg/mL | – | – | – |
| CC(=O)O[C@@]1(C)[C@@H](COC(=O)c2ccccc2)O[C@H](n2cnc3c(N4CCN(C)CC4)ncnc32)[C@]1(C)F | – | – | – | inactive | inactive | – |
| C[C@]1(O)[C@@H](CO)O[C@H](n2cnc3c(NCc4ccc(F)cc4)ncnc32)[C@]1(C)F | – | – | – | inactive | inactive | – |
| CC(=O)O[C@]1(C)[C@@H](COC(=O)c2ccccc2)O[C@H](n2cnc3c(Cl)ncnc32)[C@]1(C)F | – | – | – | inactive | inactive | – |
| C[C@]1(F)[C@H](n2cnc3c(N)ncnc32)O[C@H](CO)[C@@]1(C)O | > 100 µg/mL | > 100 µg/mL | > 100 µg/mL | – | – | – |
| C[C@]1(F)[C@@H](n2cnc3c(N)ncnc32)O[C@H](CO)[C@@]1(C)O | – | – | – | inactive | inactive | – |
| CCOc1ncnc2c1ncn2[C@H]1O[C@H](COC(=O)c2ccccc2)[C@](C)(OC(C)=O)[C@@]1(C)F | – | – | – | inactive | inactive | – |
| CC(=O)O[C@@]1(C)[C@@H](COC(=O)c2ccccc2)O[C@@H](n2cnc3c(NC4CCC4)ncnc32)[C@]1(C)F | 27 µg/mL (≈ 54.3 µM) | 23 µg/mL (≈ 46.2 µM) | > 100 µg/mL | – | – | – |
| CC(=O)O[C@@]1(C)[C@@H](COC(=O)c2ccccc2)O[C@@H](n2cnc3c(N4CCN(C)CC4)ncnc32)[C@]1(C)F | 42 µg/mL (≈ 79.8 µM) | > 100 µg/mL | > 100 µg/mL | – | – | – |
| CC(=O)O[C@@]1(C)[C@@H](COC(=O)c2ccccc2)O[C@@H](n2cnc3c(NCC4CC4)ncnc32)[C@]1(C)F | 17 µg/mL (≈ 34.2 µM) | 32 µg/mL (≈ 64.3 µM) | > 100 µg/mL | – | – | – |
| CC(=O)O[C@@]1(C)[C@@H](COC(=O)c2ccccc2)O[C@@H](n2cnc3c(NCc4ccc(F)cc4)ncnc32)[C@]1(C)F | 30 µg/mL (≈ 54.4 µM) | 32 µg/mL (≈ 58 µM) | 36 µg/mL (≈ 65.3 µM) | – | – | – |
| CC(=O)O[C@@]1(C)[C@@H](COC(=O)c2ccccc2)O[C@H](n2cnc3c(NCc4ccc(F)cc4)ncnc32)[C@]1(C)F | – | – | – | inactive | inactive | – |
| CC(=O)O[C@@]1(C)[C@@H](COC(=O)c2ccccc2)O[C@H](n2cnc3c(NC4CCC4)ncnc32)[C@]1(C)F | – | – | – | inactive | inactive | – |
